# Assay results published in ChEMBL document CHEMBL1275447 (Antimicrob Agents Chemother, 2008).
# Activity calls are given as the source filed them. The calls are words filed in the database; no cut-off is given here.
# Tests used:
# Pseudomonas aeruginosa [1] = assay: Antibacterial activity against Pseudomonas aeruginosa isolate 1082 by microdilution method; type: functional
# How it was run: (§1)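 CLSI broth microdilution in cation-adjusted Mueller-Hinton broth (20–25 mg/liter Ca, 10–12.5 mg/liter Mg). Standard inoculum 10⁵ CFU/ml, incubated in ambient air. Clinical hospital isolates.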
# [2] = fT>MIC in human infected with Pseudomonas aeruginosa isolate 993 at 500 mg administered as 1 hr infusion; type: functional
# [3] = fT>MIC in human infected with Pseudomonas aeruginosa isolate 1060 at 500 mg administered as 4 hr infusion; type: functional
# Pseudomonas aeruginosa [4] = assay: Antibacterial activity against Pseudomonas aeruginosa isolate 1050 by microdilution method; type: functional; how it was run: as §1
# [5] = fT>MIC in human infected with Pseudomonas aeruginosa isolate 896 at 500 mg administered as 4 hr infusion; type: functional
# [6] = fT>MIC in human infected with Pseudomonas aeruginosa isolate 931 at 500 mg administered as 4 hr infusion; type: functional
# [7] = fT>MIC in human infected with Pseudomonas aeruginosa isolate 935 at 500 mg administered as 1 hr infusion; type: functional
# [8] = AUC (0 to 24 hrs) in Pseudomonas aeruginosa ATCC 27853 infected neutropenic ICR mouse at 150 mg/kg, sc administered as single dose 2 hrs postinfection; type: ADME, organism-based; design: time < 24 hr, dose 150 mg/kg, route subcutaneous; settings: plasma
# How it was run: (§2)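 Neutropenic mice (cyclophosphamide ip 150 and 100 mg/kg, 4 and 1 days before inoculation) with uranyl nitrate 5 mg/kg ip 3 days before, for renal impairment. Thigh infection with ATCC 27853 at 10⁶ CFU/ml, 0.1 ml per thigh. Single sc doses 2 h later. Intracardiac blood from 6–12 mice per time point, eight time points over 4 h. Serum assayed by HPLC (linear 0.5–40 μg/ml). One-compartment first-order fit.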
# [9] = Clearance in Pseudomonas aeruginosa ATCC 27853 infected neutropenic ICR mouse at 10 mg/kg, sc administered as single dose 2 hrs postinfection; type: ADME, organism-based; design: dose 10 mg/kg, route subcutaneous; settings: in vivo; how it was run: as §2
# [10] = fT>MIC in human infected with Pseudomonas aeruginosa isolate 886 at 500 mg administered as 1 hr infusion; type: functional
# Pseudomonas aeruginosa [11] = assay: Antibacterial activity against Pseudomonas aeruginosa isolate 1058 by microdilution method; type: functional
# [12] = fT>MIC in human infected with Pseudomonas aeruginosa isolate 979 at 500 mg administered as 4 hr infusion; type: functional
# [13] = fT>MIC in neutropenic mouse infected with Pseudomonas aeruginosa isolate 1005 at 500 mg administered as 1 hr infusion; type: functional
# Pseudomonas aeruginosa [14] = assay: Antibacterial activity against Pseudomonas aeruginosa isolate 886 by microdilution method; type: functional
# Pseudomonas aeruginosa [15] = assay: Antibacterial activity against Pseudomonas aeruginosa isolate 936 by microdilution method; type: functional
# [16] = fT>MIC in human infected with Pseudomonas aeruginosa isolate 1055 at 500 mg administered as 4 hr infusion; type: functional
# Pseudomonas aeruginosa [17] = assay: Antibacterial activity against Pseudomonas aeruginosa isolate 1060 by fractionation study; type: functional
# [18] = fT>MIC in human infected with Pseudomonas aeruginosa isolate 1082 at 500 mg administered as 4 hr infusion; type: functional
# [19] = fT>MIC in human infected with Pseudomonas aeruginosa isolate 1050 at 500 mg administered as 1 hr infusion; type: functional
# [20] = fT>MIC in neutropenic mouse infected with Pseudomonas aeruginosa isolate 1029 at 500 mg administered as 4 hr infusion; type: functional
# [21] = Cmax in Pseudomonas aeruginosa ATCC 27853 infected neutropenic ICR mouse at 150 mg/kg, sc administered as single dose 2 hrs postinfection by HPLC; type: ADME, organism-based; design: dose 150 mg/kg, route subcutaneous; settings: in vivo; how it was run: as §2
# [22] = fT>MIC in human infected with Pseudomonas aeruginosa isolate 944 at 500 mg administered as 4 hr infusion; type: functional
# [23] = AUC in Pseudomonas aeruginosa ATCC 27853 infected neutropenic ICR mouse at 500 mg administered as 1 hr infusion; type: ADME, organism-based; settings: plasma, iv
# [24] = fT>MIC in human infected with Pseudomonas aeruginosa isolate 936 at 500 mg administered as 4 hr infusion; type: functional
# [25] = fT>MIC in human infected with Pseudomonas aeruginosa isolate 1052 at 500 mg administered as 1 hr infusion; type: functional
# [26] = Cmax in healthy human at 500 mg administered as 1 hr infusion; type: ADME, organism-based; design: dose 500 mg; settings: in vivo, iv
# [27] = fT>MIC in human infected with Pseudomonas aeruginosa isolate 1006 at 500 mg administered as 1 hr infusion; type: functional
# [28] = fT>MIC in neutropenic mouse infected with Pseudomonas aeruginosa isolate 935 at 500 mg administered as 1 hr infusion; type: functional
# How it was run: (§3)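 Free-drug time above MIC simulated from one-compartment mouse serum PK (25.2% protein binding). The mice were cyclophosphamide-neutropenic and uranyl nitrate-renally impaired. Regimen was subcutaneous 10, 15, 2.5, 1.25, 0.5, 0.25 mg/kg at 0, 0.5, 2.5, 4, 5.5, 7 h, repeated every 8 h over 24 h.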
# [29] = fT>MIC in human infected with Pseudomonas aeruginosa isolate 1029 at 500 mg administered as 1 hr infusion; type: functional
# [30] = fT>MIC in neutropenic mouse infected with Pseudomonas aeruginosa isolate 1082 at 500 mg administered as 4 hr infusion; type: functional
# How it was run: (§4)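 Mouse fT>MIC was modelled with first-order one-compartment serum PK and 25.2% binding. Mice were neutropenic (cyclophosphamide) with uranyl nitrate renal impairment. Subcutaneous doses were 5.5, 2.25, 4.5, 4.5, 4.5, 4.5, 0.75, 0.375 mg/kg at 0, 0.5, 1.5, 2.5, 3.5, 4.5, 6, 7.5 h per 8-h interval over 24 h.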
# [31] = fT>MIC in human infected with Pseudomonas aeruginosa isolate 1062 at 500 mg administered as 4 hr infusion; type: functional
# Pseudomonas aeruginosa [32] = assay: Antibacterial activity against Pseudomonas aeruginosa isolate 931 at 4 ug/ml after 24 hrs; type: functional, organism-based
# [33] = AUC in healthy human at 500 mg administered as 4 hr infusion; type: ADME, organism-based; settings: plasma, iv
# [34] = fT>MIC in neutropenic mouse infected with Pseudomonas aeruginosa isolate 931 at 500 mg administered as 1 hr infusion; type: functional; how it was run: as §3
# [35] = fT>MIC in human infected with Pseudomonas aeruginosa isolate 869 at 500 mg administered as 1 hr infusion; type: functional
# [36] = fT>MIC in neutropenic mouse infected with Pseudomonas aeruginosa isolate 1060 at 500 mg administered as 4 hr infusion; type: functional; how it was run: as §4
# [37] = fT>MIC in neutropenic mouse infected with Pseudomonas aeruginosa isolate 896 at 500 mg administered as 4 hr infusion; type: functional; how it was run: as §4
# [38] = fT>MIC in human infected with Pseudomonas aeruginosa isolate 968 at 500 mg administered as 4 hr infusion; type: functional
# [39] = fT>MIC in neutropenic mouse infected with Pseudomonas aeruginosa isolate 1058 at 500 mg administered as 1 hr infusion; type: functional; how it was run: as §3
# Pseudomonas aeruginosa [40] = assay: Antibacterial activity against Pseudomonas aeruginosa isolate 1050 by fractionation study; type: functional
# Pseudomonas aeruginosa [41] = assay: Antibacterial activity against Pseudomonas aeruginosa isolate 944 by fractionation study; type: functional
# Pseudomonas aeruginosa [42] = assay: Antibacterial activity against Pseudomonas aeruginosa isolate 906 by microdilution method; type: functional
compound,measurement,setting,value
C[C@@H](O)[C@H]1C(=O)N2C(C(=O)O)=C(S[C@@H]3CN[C@H](CNS(N)(=O)=O)C3)[C@H](C)[C@H]12 [DORIPENEM],MIC,Pseudomonas aeruginosa [1],1 µg/mL
same,fT>MIC,[2],100%
same,fT>MIC,[3],55%
same,MIC,Pseudomonas aeruginosa [4],4 µg/mL
same,fT>MIC,[5],0%
same,fT>MIC,[6],55%
same,fT>MIC,[7],55%
same,AUC(0-t) at 24 h,[8],168000 ng·h/mL
same,CL/F,[9],11.2 mL/min/kg
same,fT>MIC,[10],90%
same,MIC,Pseudomonas aeruginosa [11],2 µg/mL
same,fT>MIC,[12],65%
same,fT>MIC,[13],55%
same,MIC,Pseudomonas aeruginosa [14],0.25 µg/mL
same,MIC,Pseudomonas aeruginosa [15],8 µg/mL
same,fT>MIC,[16],95%
same,MIC,Pseudomonas aeruginosa [17],2.75 µg/mL
same,fT>MIC,[18],80%
same,fT>MIC,[19],27.5%
same,fT>MIC,[20],100%
same,Cmax,[21],194 µg/mL
same,fT>MIC,[22],55%
same,AUC at 1 h,[23],37600 ng·h/mL
same,fT>MIC,[24],0%
same,fT>MIC,[25],55%
same,Cmax,[26],21.8 µg/mL
same,fT>MIC,[27],17.5%
same,fT>MIC,[28],55%
same,fT>MIC,[29],100%
same,fT>MIC,[30],82.5%
same,fT>MIC,[31],95%
same,Activity,Pseudomonas aeruginosa [32],inactive
same,AUC at 4 h,[33],32400 ng·h/mL
same,fT>MIC,[34],30%
same,fT>MIC,[35],90%
same,fT>MIC,[36],52.5%
same,fT>MIC,[37],0%
same,fT>MIC,[38],0%
same,fT>MIC,[39],42.5%
same,MIC,Pseudomonas aeruginosa [40],4 µg/mL
same,MIC,Pseudomonas aeruginosa [41],3 µg/mL
same,MIC,Pseudomonas aeruginosa [42],2 µg/mL
